# Assay outcomes: PubChem, several laboratories
# M1 ag: activates the M1 muscarinic receptor; CHO-M1 cells, Fluo-4 calcium fluorescence, agonist mode; active compounds read high; B-score at 10 µM; 3% of 64,000 active;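 active = fluorescence rise, raw or as B-score row- and column-corrected plate score, outside the 99.7% band of its plate's samples, either direction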
# WNV protease inh: inhibitors of West Nile virus NS2B-NS3 protease | P06935 | WNV NS2B-NS3 protease, fluorogenic substrate Ex360/Em465; active compounds read low | z-score (test concentration not listed) | 0.18% of 65,000 active; in the data active = z-score below about -3
# Ecoli tolC: E. coli tolC mutant growth inhibition; E. coli BW25113 tolC mutant growth, OD615; growth inhibition, % at 10 µM (by protocol); 2.2% of 65,000 active; AID 573;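 active = growth inhibition at or above a cutoff equal to the mean over every tested compound plus 3 SD, cut at about 60% in these data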;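 also: growth measured after 20 h incubation at 37 °C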
#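 Doses: one dose of 10 µM final / Material: E. coli BW25113 ΔtolC::kan, tolC deletion mutant strain / Buffer or medium: LB with kanamycin 50 µg/mL / Evaluation: percent growth inhibition / Detection: optical density read at 615 nm / Incubation: 37 °C, 20 h exposure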
# E coli WT exp: E. coli BW25113 growth inhibition, expanded screen; OD600 absorbance; growth inhibition, % at 100 µM; 0.15% of 98,000 active; AID 710;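 active = growth inhibition above about 50% at one test dose, limit read from the data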;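 also: growth measured after 20 h incubation at 37 °C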
# M1 antag: blocks the rat M1 muscarinic receptor response to acetylcholine | P08482 | CHO-M1 cells, Fluo-4 calcium, ACh EC80 antagonist mode; active compounds read low | B-score at 10 µM | 3.4% of 64,000 active;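 active = calcium fluorescence response, raw or row-and-column corrected B-score, differing from the plate sample mean either way at a set confidence level, mostly lower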
# Target sequence (P08482 whole entry, looked up): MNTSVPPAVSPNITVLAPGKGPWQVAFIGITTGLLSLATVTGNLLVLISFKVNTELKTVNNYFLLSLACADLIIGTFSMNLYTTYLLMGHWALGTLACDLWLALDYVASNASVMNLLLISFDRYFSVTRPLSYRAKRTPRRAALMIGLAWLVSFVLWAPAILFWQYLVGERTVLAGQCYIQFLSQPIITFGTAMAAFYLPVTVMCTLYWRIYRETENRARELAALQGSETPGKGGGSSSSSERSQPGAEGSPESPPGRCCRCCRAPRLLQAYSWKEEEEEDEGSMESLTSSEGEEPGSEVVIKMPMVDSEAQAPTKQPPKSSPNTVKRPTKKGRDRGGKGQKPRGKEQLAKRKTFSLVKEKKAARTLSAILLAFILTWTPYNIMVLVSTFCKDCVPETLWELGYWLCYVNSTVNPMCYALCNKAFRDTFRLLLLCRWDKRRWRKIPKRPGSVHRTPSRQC
# AP complement: alternative pathway complement inhibition, orthogonal assay | Human serum alternative complement pathway, LPS-coated ELISA, C3 deposition; tested in compound mixtures | inhibition, % at 5 µM | 0.08% of 62,000 active | AID 1235;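 active = inhibition above 30% in each of the two pooled mixtures holding the compound, so the lower value exceeds 30%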;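 also: 0% = serum in Mg-EGTA without compound and 100% = EDTA serum blank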
#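 Test system – human serum alternative complement pathway, C3 deposition on LPS-coated wells · Buffer or medium – diluted human serum in Mg2+-EGTA GVB++ · Compound dosing – 5 µM each compound, pools of ten, 50 µM per pool · Schedule – 1 h serum-compound exposure at 37 °C · Measured by – Anti-C3 ELISA, OD 450 nm · Read-out basis – percent inhibition of C3 deposition onto LPS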
# Starred values were filed as active, the others as inactive; / = no result given. A selection: hits, their analogues and other compounds. The true share with any hit is near 5.2%.
SMILES,M1 ag,WNV protease inh,Ecoli tolC,E coli WT exp,M1 antag,AP complement
CN(c1ccc(O)cc1)c1nc(-c2ccccc2)cs1,0.778,-0.79,97.6*,/,-0.0654,-3.0
CCOC(=O)N1CCC(NC(=O)CCc2nc(-c3ccc(C)cc3)no2)CC1,-0.153,1.6,-13.4,-14.0,-0.29,5.7
CCOc1ccc(N(CC(=O)N2CCN(c3ccccc3)CC2)S(=O)(=O)c2c(C)noc2C)cc1,-0.109,-0.42,21.7,-3.0,0.176,11.1
COc1cccc(-c2nnc(NC(=O)c3ccc(S(=O)(=O)N4CC(C)OC(C)C4)cc3)o2)c1 (stereo not given),1.05,-1.06,98.5*,0.0,0.255,11.1
O=C(Nc1nc(-c2cccs2)cs1)c1ccc(Cl)s1,0.0158,-0.24,95.8*,-18.0,-1.24,-2.5
CCN(CC)C(NC(=O)c1ccccc1)C(=O)c1ccccc1 (stereo not given),-0.563,-1.08,-5.6,4.0,-0.0467,14.9
Cc1cc(S(=O)(=O)N2CCN(c3ccccc3C)CC2)ccc1F,-0.652,-0.34,63.9*,-14.0,0.411,9.0
Cc1c(CCC(=O)O)c(=O)oc2cc3occ(-c4ccc(F)cc4)c3cc12,-0.192,1.57,100.0*,-9.0,0.972,2.0
Cc1noc(C)c1S(=O)(=O)N(CCc1ccccc1)Cc1ccccc1,0.725,-1.09,62.7*,-1.0,0.113,11.2
Cc1cc2c(s1)c1cnn(CC(=O)NCCc3ccccc3)c(=O)c1n2C,0.00528,0.21,-9.8,-11.0,3.06*,12.2
Cc1ccnc(NC(=O)c2cccc(NS(=O)(=O)c3ccccc3C)c2)c1,/,/,/,-2.0,/,/
COc1ccc(-c2noc(C)c2-c2ccc3ccccc3n2)c(O)c1,-0.368,-0.39,96.2*,-5.0,-0.398,7.1
CC(C)(C)c1cc(C(=O)N2CCc3ccccc32)ccn1,0.0706,-0.83,2.0,0.0,-1.12,7.3
CC(=O)c1c(O)cc(C)n(Nc2nc(C)cc(C)n2)c1=O,0.534,3.1,72.7*,1.0,0.198,10.4
COC(=O)/C(=C(/F)Sc1cc(C)c(O)c(C)c1)C(F)(F)F,/,/,/,-2.0,/,/
CCCc1noc2c1/C(=N\O)CC(CC(C)SCC)C2 (stereo not given),0.619,-1.1,46.4,13.0,-0.276,22.3
O=C(CSc1nnc(COc2ccccc2)n1Cc1ccco1)NCc1ccco1,-0.00488,-2.55,3.5,8.0,0.559,-3.4
Cc1cc(=O)[nH]c(SCC(=O)Nc2nc(-c3ccccc3)cs2)n1,8.25,-0.35,69.5*,-2.0,-0.503,3.3
OC(COc1ccc2ccccc2c1Br)Cn1ccnc1 (stereo not given),-2.69,2.07,98.7*,47.0,0.013,15.7
O=C(C1CC1)N1CCc2cc(S(=O)(=O)NCCC3=CCCCC3)ccc21,2.45,-1.48,74.4*,8.0,0.177,3.4
COc1cc(OC)c(-c2nn3c(-c4ccco4)nnc3s2)cc1OC,4.36*,-1.02,18.9,0.0,-1.84,-3.7
CC1Cc2ccccc2N1C(=O)CSc1nnnn1C(C)C (stereo not given),/,/,/,6.0,/,/
COc1ccc(-c2csc(NCc3ccco3)n2)cc1C,-0.0378,1.3,64.7*,-1.0,0.179,5.4
Cc1ccc(C)n1-c1ccc(C(=O)NCC2CCCO2)cc1 (stereo not given),-0.864,-0.1,-12.6,-1.0,-0.0462,20.0
O=C1C2=C(SCCS2)C(=O)N1CCCO,7.9*,0.71,-8.3,-4.0,0.101,-3.8
SMILES,M1 ag,WNV protease inh,Ecoli tolC,E coli WT exp,M1 antag,AP complement
CCOC(=O)c1cc(C)n(Cc2ccccc2)c1C,0.0529,-0.52,19.4,1.0,0.00347,11.1
C(=N\n1cnc2ccccc21)/c1cccnc1,/,/,/,6.0,/,/
COc1ccc(C2C(C(=O)N3CCC(C)CC3)c3ccccc3C(=O)N2C)cc1 (stereo not given),0.225,-0.05,7.3,/,-0.604,4.6
CC(C)c1ccc(OCc2ccc(C(=O)N3CCN(c4ccccn4)CC3)cc2)cc1,-0.79,-0.54,85.9*,-15.0,0.585,5.3
Fc1ccc(NC(=S)Nc2ccc(F)c(Cl)c2)cc1Cl,/,/,/,89.0*,/,/
COC(=O)C(Cc1cncn1COCc1ccccc1)NC(=O)OC(C)(C)C (stereo not given),0.31,-0.35,5.1,7.0,0.335,16.9
CN(C)CC(C(=O)c1ccccc1)c1ccccc1 (stereo not given),0.645,-0.21,19.0,22.0,-1.64,6.6
CCC(c1nnnn1C1CCCCC1)N(Cc1ccco1)Cc1cc2ccc(OC)cc2[nH]c1=O (stereo not given),-0.00673,0.41,67.9*,-8.0,-0.0646,-14.1
COc1ccccc1C(=O)Nc1nnc(-c2ccc(Cl)cc2)o1,-0.0013,0.14,44.0,/,0.531,15.7
CCc1ccc(C2CC(c3cccc(OC)c3)n3nc(N)nc3N2)cc1 (stereo not given),-0.229,-0.89,10.6,/,-0.21,10.8
Cc1ccc(CN2C(=O)CSc3ccc(C(=O)NCCN4CCOCC4)cc32)cc1,-0.432,0.4,-7.6,-9.0,-0.845,17.0
CCC1CCCCN1c1nc2c(c(=O)n(C)c(=O)n2C)n1CCSc1nc2ccccc2o1 (stereo not given),0.195,0.01,9.8,/,-0.712*,4.2
CCn1c(SCC(=O)c2ccccc2)nnc1-c1cccs1,/,/,/,6.0,/,/
COc1ccc(CN(C(=O)CN2C(=O)COc3ccccc32)C2CCCC2)c(OC)c1,0.142,0.16,70.6*,-5.0,-0.644,8.1
O=C(CCn1c(=O)oc2ccccc21)N1CCN(C(c2ccccc2)c2ccccc2)CC1,0.367,-0.82,63.7*,-13.0,-2.23,6.7
CCN1C(=O)c2cccc3c(NC(=O)c4ccc(OC)c(OC)c4)ccc1c23,/,/,/,-16.0,/,/
CN(CC(O)COc1ccc(OCC(O)CN(C)C2CCCCC2)cc1)C1CCCCC1 (stereo not given),-0.912,-0.13,16.7,0.0,-0.643,0.1
CCc1cc2c3c(c(=O)oc2cc1O)CCCC3,-0.493,3.75,60.6*,2.0,-0.567,3.3
Cc1cccc(N2CCN(C(=O)c3ccc(N4CCCC4=O)cc3)CC2)c1C,1.05,0.13,14.9,0.0,-0.932,-0.1
CCC(Sc1nc2cc(OC)c(OC)cc2c2nc(C)nn12)C(=O)NCc1ccco1 (stereo not given),0.00435,0.49,-24.9,/,-0.734,8.7
CC(=O)NCC(=O)OCN1C(=O)c2ccccc2C1=O,-0.522,-0.29,-4.2,0.0,-0.0978,/
CCOC(=O)c1cc(S(=O)(=O)N2CCN(C(=O)OCC)CC2)cn1C,-0.191,0.15,2.4,8.0,-0.00907,15.8
CCOC(=O)N1CCC(c2cc(=O)n3[nH]c(C)c(-c4ccc(F)cc4)c3n2)CC1,-0.117,1.44,98.7*,6.0,-0.765,11.6
CC(C)c1nnc(NC(=O)c2c(O)c3cccc4c3n(c2=O)CC4)s1,-1.27,0.52,100.0*,/,0.016,-29.8
Cc1ccc(Cn2ncn3c(cc4ccccc43)c2=O)cc1,0.857,-1.23,64.6*,1.0,-0.206,9.4
O=C(O)CC1C(=O)NCCN1Cc1ccc(F)c(F)c1 (stereo not given),-0.27,0.82,-19.9,0.0,1.44*,10.8
O=C1C(=O)N(CCCn2ccnc2)C(c2cccnc2)/C1=C(/O)c1ccccc1 (stereo not given),-1.06,/,-4.2,/,-1.23,-9.0
COc1ccc(C(C(=O)NC2CCCCC2)N(C(=O)c2sc(C)nc2C)c2ccc(C(C)=O)cc2)cc1 (stereo not given),/,/,/,-5.0,/,/
